High-throughput results: PubChem BioAssay, The Scripps Research Institute Molecular Screening Center
CHO parental Ca = signal in parental CHO cells, OX1R antagonist counter-screen; parental CHO-K1, ATP-induced calcium, Fluo-8 fluorescence; inhibition, % at 5.6 µM; 330,000 tested, 0.63% active; AID 463079;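 active means inhibition above that plate's mean sample inhibition plus 3 SD, cut at about 26% in these data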
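Test system: parental CHO cells; detection: calcium-sensitive Fluo-8 fluorescence; evaluation: percent inhibition of calcium signal; also added: ATP as calcium-mobilizing challenge; repeats: one well per compound; control set: ATP-challenged DMSO wells low, unchallenged DMSO wells high; compound: single nominal dose of 5.6 µM per compound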
GPR7 antag = human neuropeptides B/W receptor 1 antagonism; P48145; GPR7-expressing cells, fluorescence antagonist assay; inhibition, % at 4.4 µM; 290,000 tested, 1.1% active; in the data active means inhibition above about 16%, passing the limit was not always enough;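 further: cells stimulated with the agonist NPW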
Target sequence (P48145 whole entry, looked up): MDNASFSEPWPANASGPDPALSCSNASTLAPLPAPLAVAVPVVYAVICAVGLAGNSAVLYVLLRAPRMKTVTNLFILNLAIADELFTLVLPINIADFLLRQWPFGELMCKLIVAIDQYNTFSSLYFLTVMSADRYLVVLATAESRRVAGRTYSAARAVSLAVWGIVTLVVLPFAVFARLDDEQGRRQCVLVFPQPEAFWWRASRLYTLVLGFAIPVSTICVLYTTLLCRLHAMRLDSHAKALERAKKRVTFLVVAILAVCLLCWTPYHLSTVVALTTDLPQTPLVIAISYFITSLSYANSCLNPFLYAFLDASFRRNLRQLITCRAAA
OX1R antag-1 = human HCRTR1 antagonism. O43613. CHO/OX1R cells, Fluo-8 calcium fluorescence, orexin A. inhibition, % at 5 µM. 330,000 tested, 0.43% active;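 active means inhibition above its plate's threshold, mean inhibition of all tested compounds on the plate plus 3 SD, cut at about 37% in these data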
TAAR1 antagonist = antagonists of human TAAR1. Q96RJ0. CHO RD-HGA16 TAAR1, Fluo-8 calcium fluorescence, antagonist. inhibition, % at 3 µM. 360,000 tested, 1.5% active;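 active means inhibition above a per-plate cutoff, the mean inhibition of test compounds on that plate plus 3 SD, cut at about 49% in these data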
Target sequence (Q96RJ0 whole entry, looked up): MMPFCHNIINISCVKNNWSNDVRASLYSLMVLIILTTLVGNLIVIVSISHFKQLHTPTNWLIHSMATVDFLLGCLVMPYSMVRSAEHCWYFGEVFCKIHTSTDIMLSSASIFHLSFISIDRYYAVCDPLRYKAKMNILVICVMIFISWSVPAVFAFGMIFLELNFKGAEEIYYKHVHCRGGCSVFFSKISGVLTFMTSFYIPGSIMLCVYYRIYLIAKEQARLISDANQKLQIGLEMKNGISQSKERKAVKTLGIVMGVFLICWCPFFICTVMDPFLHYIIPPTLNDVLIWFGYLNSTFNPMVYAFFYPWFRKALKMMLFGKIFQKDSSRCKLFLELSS
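Test system: CHO RD-HGA16 cells bearing hTAAR1 | Reagent: β-PEA, EC80 | Compound dosing: 3 µM, single point | Schedule: Dye loading 75 min at 37 °C, then 30 min room temperature | Signal: Calcium fluorescence with Fluo-8 | Evaluation: Percent inhibition of PEA-evoked calcium signal, max/basal emission ratio | Control set: DMSO-only wells and EC80 β-PEA-stimulated wells | Repeats: Singlicate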
OX1R antag-2 = OX1R (human) antagonism | OX1R-expressing cells, FRET antagonist read-out | AID 485270 | 330,000 tested, 1.8% active | O43613 | inhibition, % at 6.6 µM; in the data active means inhibition mostly above about 38%, no sharp cut-off; inactive means mostly below about 40%
TAAR1 ag = agonists of human TAAR1. CHO RD-HGA16 TAAR1, Fluo-8 calcium fluorescence; vehicle wells 0%, saturating PEA agonist 100%. activation, % at 3 µM. 360,000 tested, 0.99% active. AID 624467;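 active means activation above the mean activation of all test compounds in the run plus 3 SD, cut at about 38% in these data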
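Test system: RD-HGA16 (CHO) cells co-expressing Gα16 and hTAAR1 | Doses: Single dose, 3 µM | Schedule: 17-24 h seeding, 75 min 37 °C dye, 30 min RT | Evaluation: % activation from peak over basal fluorescence ratio, DMSO-to-PEA scaled | Technique: Kinetic Fluo-8 calcium fluorescence | Benchmarks: Low control DMSO, high control PEA (EC100)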
OX1R Fluo8 conf = confirmation of human orexin 1 receptor antagonists; CHO/OX1R cells, orexin A calcium Fluo-8 fluorescence; 1,100 tested, 38% active; inhibition, % at 5 µM; shares compounds with OX1R antag-1; in the data active means inhibition above about 29%
CHO Ca triplic = signal in parental CHO cells, OX1R antagonist counter-screen; shares compounds with OX1R antag-1; parental CHO-K1, ATP-induced calcium, Fluo-8 fluorescence; inhibition, % at 5.6 µM; 1,100 tested, 9.3% active; AID 492965;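 active means inhibition above a per-plate limit, the mean inhibition of that plate's test compounds plus 3 SD, cut at about 25% in these data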
OX1R HTRF conf = OX1R (human) antagonism, HTRF confirmed | shares compounds with OX1R antag-2 | OX1R-expressing cells, HTRF antagonist assay | inhibition, % at 6.6 µM | 1,800 tested, 49% active | AID 492964; in the data active means inhibition above about 55%;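 further: CHO cells expressing OX1R stimulated with orexin A at about EC80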
CHO-K1 HTRF = signal in parental CHO-K1 cells, OX1R antagonist counter-screen | inhibition, % at 6.6 µM | HTRF counterscreen | shares compounds with OX1R antag-2 | 1,800 tested, 48% active; in the data active means inhibition above about 17%
nonsel antag count = counter-screen for TAAR1 antagonists: nonselective antagonists | counterscreen cell line, calcium fluorescence, antagonist mode | 2,400 tested, 77% active | shares compounds with TAAR1 antagonist | inhibition, % at 3 µM | AID 651780; in the data active means inhibition above about 22%;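 further: CHO-Ga16 host cells stimulated with ATP at an EC80 level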
TAAR1 antag conf = confirmation of human TAAR1 antagonists; TAAR1-expressing cells, fluorescence antagonist read-out; inhibition, % at 3 µM; shares compounds with TAAR1 antagonist; 2,400 tested, 40% active; AID 651785; in the data active means inhibition above about 49%;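 further: CHO-Ga16 host cells challenged with agonist PEA near its EC80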
Ga16 ag counter = nonselective Ga16 agonist in TAAR1 antagonist counter-screen | shares compounds with TAAR1 antagonist | Ga16-expressing cells, calcium fluorescence, agonist counterscreen | 2,400 tested, 18% active | activation, % at 3 µM; in the data active means activation above about 12%
TAAR1 ag count = activates human TAAR1 in antagonist counter-screen | hTAAR1 cell line, fluorescence activation, agonist mode | 2,400 tested, 2% active | activation, % at 3 µM | shares compounds with TAAR1 antagonist; in the data active means activation above about 37%;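 further: CHO cells stably expressing TAAR1 with calcium dye readout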
Hits are given with their value; 0 = inactive; - = no result shown. Compounds with a hit are over-represented: about 4.6% of the library has one in this group of screens.

SMILES	CHO parental Ca	GPR7 antag	OX1R antag-1	TAAR1 antagonist	OX1R antag-2	TAAR1 ag	OX1R Fluo8 conf	CHO Ca triplic	OX1R HTRF conf	CHO-K1 HTRF	nonsel antag count	TAAR1 antag conf	Ga16 ag counter	TAAR1 ag count
Cc1cc(SCC(=O)c2ccc3c(c2)OCO3)nc2ccccc12	0	0	0	0	59.0	0	0	0	87.0	0	-	-	-	-
CC(C)c1ccc(N=C(N)N=C(N)N)cc1	0	0	0	0	0	0	-	-	-	-	-	-	-	-
COc1cccc(C(=O)Nc2cccc(-c3nnc(-c4ccccc4)o3)c2)c1	0	-	0	74	0	0	0	0	-	-	23	56	0	0
O=C(CSc1nnc(NCc2ccccc2)s1)c1ccco1	0	0	0	0	0	0	0	0	-	-	-	-	-	-
COc1ccc(-c2nnc3ccc(SCC(=O)N4CCCC4)nn23)cc1	0	0	0	0	0	0	-	-	-	-	-	-	-	-
CCOC(=O)C1=C(COC(=O)/C=C/c2cccc(OC)c2)NC(=O)NC1C (centres undefined)	0	0	0	67	73	0	31	0	0	0	22	53	0	0
CC(C)c1ccc(CN(C)C(=O)c2ccc(S(=O)(=O)NCc3ccco3)cc2)cc1	0	-	44	0	42	0	0	25	0	0	-	-	-	-
Cn1c(/C=C/c2ccccc2[N+](=O)[O-])nc2ccccc2c1=O	-	0	-	0	-	0	-	-	-	-	-	-	-	-
O=C(O)c1ccc(-c2nc(-c3ccccc3)cs2)cc1	0	0	0	0	0	0	-	-	-	-	-	-	-	-
COc1ccc(NC(=O)C(=O)Nc2cccc3cccnc23)cc1OC	0	0	53.3	0	81.0	0	61.3	0	92.6	0	-	-	-	-
COc1ccccc1NS(=O)(=O)c1ccc2oc(SC(C)C(=O)N3CCNC3=O)nc2c1 (centres undefined)	0	-	0	74	32	0	31	0	62	0	40	52	16	0
COc1ccc(NC(=O)CN(C)S(=O)(=O)c2ccc3[nH]c(=O)oc3c2)cc1	0	0	0	0	55.9	0	0	0	0	0	-	-	-	-
O=C(Nc1ccc(S(=O)(=O)NCc2ccco2)cc1)c1ccc2ccccc2n1	0	0	0	70	45	0	37	0	66	0	38	58	0	0
CCOc1ccc(C(=O)Nc2cccc3cccnc23)cc1	0	0	65.8	0	80.6	0	29.0	0	87.3	0	-	-	-	-
NS(=O)(=O)c1ccc(CCNC(=O)COC(=O)CCc2c[nH]c3ccccc23)cc1	0	-	0	0	0	0	0	0	-	-	-	-	-	-
COC(=O)c1c(-c2ccc(S(C)(=O)=O)cc2)sc2cc(OC)ccc12	0	-	0	0	0	0	-	-	-	-	-	-	-	-
COc1ccc(Nc2nc3ccccc3nc2-n2nc(C)cc2C)cc1	0	0	0	0	0	0	-	-	-	-	-	-	-	-
CC(NS(=O)(=O)c1cccc(Cl)c1)C(=O)Nc1ccc(-c2nc3ccccc3s2)cc1 (centres undefined)	0	0	0	64	0	0	0	0	-	-	37	0	12	0
Cc1cc(-c2ccc(N3CCOCC3)cc2)nc2ccccc12	0	0	0	0	91	0	54	0	93	0	-	-	-	-
O=C(OCC#CCSc1nnc(-c2cccc3ccccc23)o1)c1cccc2[nH]ccc12	0	-	68	51	67	0	30	0	88	0	0	0	0	0
CC(Oc1ccc(Br)cc1)C(=O)Nc1ccncc1 (centres undefined)	0	0	0	0	0	0	-	-	-	-	-	-	-	-
NC(=O)c1ccsc1NC(=O)COC(=O)/C=C/c1ccccc1[N+](=O)[O-]	0	-	57	78	0	0	0	0	-	-	38	60	14	0
O=C(NCCc1ccc(C(F)(F)F)cc1)C1CCC(=O)N(CCCc2ccccc2)C1 (centres undefined)	0	0	0	0	0	0	-	-	-	-	-	-	-	-
O=C(COc1ccccc1[N+](=O)[O-])Nc1ccc(N2CCN(C(=O)c3cccs3)CC2)cc1	0	0	0	92	0	0	62	36	-	-	50	71	22	0
CCCn1nnc(NC(=O)/C=C/c2cc(Br)ccc2OC)n1	0	0	0	0	0	0	-	-	-	-	-	-	-	-
SMILES	CHO parental Ca	GPR7 antag	OX1R antag-1	TAAR1 antagonist	OX1R antag-2	TAAR1 ag	OX1R Fluo8 conf	CHO Ca triplic	OX1R HTRF conf	CHO-K1 HTRF	nonsel antag count	TAAR1 antag conf	Ga16 ag counter	TAAR1 ag count
COc1ccc(NC(=O)CSc2nnc3ccc(-c4ccncc4)nn23)cc1	0	-	0	0	0	0	-	-	-	-	-	-	-	-
C=CCn1c(CCCOc2ccc(Cl)cc2Cl)nnc1SCC(=O)Nc1nccs1	0	0	0	49	0	0	0	0	-	-	32	0	0	0
O=C(Nc1nnc(C2CCCCC2)s1)c1ccco1	0	0	0	0	0	0	-	-	-	-	-	-	-	-
O=C1CCCC(O)=C1N=Nc1cccc(S(=O)(=O)N2CCOCC2)c1	0	0	0	0	0	0	-	-	-	-	-	-	-	-
Cc1ccc(-c2c(C)sc(NC(=O)C3C4CCC(O4)C3C(=O)O)c2C(=O)OC(C)C)cc1 (centres undefined)	0	0	51.5	0	77.7	0	0	0	60.1	0	-	-	-	-
Cc1ccc(NC2CCCN(C(=O)c3cccc(-c4ncc[nH]4)c3)C2)cc1C (centres undefined)	0	0	0	0	92.8	0	65.2	0	91.6	0	-	-	-	-
C/C=C/C(=O)N1c2ccc(C)cc2C(C)=CC1(C)C	0	0	0	0	0	0	-	-	-	-	-	-	-	-
CCOC(=O)c1cccc(OCC(O)CNCCOc2ccccc2F)c1 (centres undefined)	0	0	0	0	0	0	-	-	-	-	-	-	-	-
Cn1c2ccccc2c2cc(/C=N/NC(=O)c3ccc(O)cc3O)ccc21	0	0	0	-	91.5	-	0	25.0	73.3	0	-	-	-	-
